M1 agonist: M1 muscarinic receptor agonism. CHO-M1 cells, Fluo-4 calcium fluorescence, agonist mode; active compounds read high. AID 626. B-score at 10 µM. hit rate 3% among 64,000;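 active = fluorescence rise, raw or as B-score row- and column-corrected plate score, outside the 99.7% band of its plate's samples, either direction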
RORA act: activates the human nuclear receptor RORA; P35398; CHO-K1 Gal4-RORA LBD luciferase reporter, luminescence; percent increase over mock-subtracted basal signal; activation, % at 10 µM; hit rate 1.5% among 65,000; AID 560;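 active = activation above the mean of all tested compounds plus 3 SD, cut at about 49% in these data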;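 also: 0% = DMSO-treated RORA cells and 100% = added signal equal to DMSO minus mock-transfected cells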
Target sequence (P35398 whole entry, looked up, the tested form may be a part): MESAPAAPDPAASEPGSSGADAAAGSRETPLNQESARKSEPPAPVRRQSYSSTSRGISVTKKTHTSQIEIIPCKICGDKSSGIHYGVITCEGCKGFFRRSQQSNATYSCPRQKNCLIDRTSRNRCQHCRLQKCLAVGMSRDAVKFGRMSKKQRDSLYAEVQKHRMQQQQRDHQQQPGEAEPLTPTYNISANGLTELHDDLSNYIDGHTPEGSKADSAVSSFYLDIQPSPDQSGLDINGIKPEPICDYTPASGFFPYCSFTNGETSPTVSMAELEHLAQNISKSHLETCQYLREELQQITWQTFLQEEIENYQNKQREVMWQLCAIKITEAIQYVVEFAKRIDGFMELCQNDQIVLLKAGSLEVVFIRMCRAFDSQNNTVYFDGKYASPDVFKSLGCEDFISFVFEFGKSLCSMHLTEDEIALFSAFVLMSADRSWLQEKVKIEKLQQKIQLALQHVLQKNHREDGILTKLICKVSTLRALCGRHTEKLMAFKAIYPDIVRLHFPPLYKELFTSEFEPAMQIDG
SF1 activator: SF-1 (human) activation. Q13285. CHO-K1 Gal4-SF-1 LBD luciferase reporter; % increase over DMSO SF-1-specific signal. activation, % at 10 µM. hit rate 1.9% among 65,000. AID 522;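 active = activation above the mean activation of all tested compounds plus 3 SD, cut at about 50% in these data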
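Test system: transient Gal4-SF-1 LBD reporter, CHO-K1; Amount: 4,000 CHO-K1 cells per well; Doses: 10 µM only; Timing: compound exposure 20 h at 37 °C; Signal: luciferase light emission; Read-out basis: percent activation relative to DMSO median and mock-transfected background; Control set: DMSO negative control and −SF1 background wells; Replicates: one test per compound.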
M1 antag: blocks the rat M1 muscarinic receptor response to acetylcholine; B-score at 10 µM; hit rate 3.4% among 64,000; P08482; CHO-M1 cells, Fluo-4 calcium, ACh EC80 antagonist mode; active compounds read low;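 active = calcium fluorescence response, raw or row-and-column corrected B-score, differing from the plate sample mean either way at a set confidence level, mostly lower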
MT1-MMP txn act: activates MT1-MMP transcription. HT1080 MT1-MMP promoter luciferase reporter, luminescence, overnight; active compounds read high. activation factor at 10 µM. hit rate 0.16% among 86,000;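 active = activation factor of at least 2 for MT1-MMP transcription at 10 µM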
M1 ag confirm: rat M1 muscarinic agonism, confirmation. fluorescence change (max-min) at 10 µM. CHO-M1 cells, Fluo-4 calcium fluorescence, agonist mode; actives lie on both sides. hit rate 19% among 1,700. shares compounds with M1 agonist;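 active = fluorescence change differs from the solvent-only DMSO control mean at a set confidence level in both duplicate runs; inconclusive = differs from solvent-only control mean in just one of two runs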;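 also: an EC20 dose of acetylcholine follows compound addition during the same imaging run; raw fluorescence intensity difference in instrument units with no normalization to controls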
M4 agonist ctr: rat M4 muscarinic agonism, M1 counter-screen; AID 1741; shares compounds with M1 agonist; fluorescence change (max-min) at 10 µM; hit rate 9% among 1,700; CHO M4/Gqi5 cells, Fluo-4 calcium fluorescence, agonist mode; actives lie on both sides;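 active = fluorescence change differing from the plate's solvent-only control wells at 99.7% confidence in both duplicates, whether higher or lower; inconclusive = differs from solvent controls in only one of two duplicates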
Starred values were filed as active, the others as inactive; ? = inconclusive; · = no result given. This is a sample that favours compounds with a hit; in the whole collection about 6.3% have one here.

SMILES	M1 agonist	RORA act	SF1 activator	M1 antag	MT1-MMP txn act	M1 ag confirm	M4 agonist ctr
COc1ccc(CN2C(=O)c3cccnc3C2Nc2cc(Cl)ccc2OC)cc1 (configuration not stated)	4.8*	-9	6	1.1	1.1	-4.8	-30
CCOCCCn1cnc2c(c1=O)c1nc3ccccc3nc1n2-c1ccccc1	3.9*	-35	-5	0.058	1	?	-37
Cc1nn(-c2ccccc2)c(C)c1C(=O)OC/C(O)=C(\C#N)c1nc2ccccc2[nH]1	2.9*	28	4	0.65	1.2	-21*	-53
CCCCNC(=O)c1ccc(NS(=O)(=O)c2ccccc2)cc1	-0.5	-2	10	0	0.9	·	·
CCN(CC)S(=O)(=O)c1ccc(NC(=O)Cn2cnc3ccccc3c2=O)cc1	0.69	-18	-8	0.26	1.2	·	·
O=C(CC1Nc2ccccc2NC1=O)NCCc1ccccc1 (configuration not stated)	·	·	·	·	1.3	·	·
CCc1ccc(S(=O)(=O)NCc2cn3ccsc3n2)s1	3.3*	3	-10	0.55	1.1	-0.7	-45
CC1CN(S(=O)(=O)c2ccc(NC(=O)CCN3C(=O)c4ccccc4C3=O)cc2)CC(C)O1 (configuration not stated)	0.024	-4	11	0.71	1	·	·
Cc1cnc(NC(=O)c2cc3c(C)nn(-c4ccccc4)c3s2)s1	·	·	·	·	1.2	·	·
Cc1nc(-c2cccc(NS(=O)(=O)c3ccc4ccccc4c3)c2)cs1	·	·	·	·	1.2	·	·
O=C(NCCCN1CCCC1=O)NC12CC3CC(CC(C3)C1)C2	5.7*	-11	6	0.13	0.9	3	-4.4
CN(C)C(=O)c1ccc(COc2ccccc2Br)o1	-0.71	41	49	-0.0022	1.9	·	·
c1ccc(-c2nnc(SCc3cn4ccsc4n3)o2)cc1	39*	42	16	-0.42	1.3	-13	-40
c1ccc(-n2nnnc2NCCc2c[nH]c3ccccc23)cc1	5.8*	-4	-2	-0.46	1.1	-7.1	?
Cc1nc2ccc(-c3nc4ccccc4o3)cc2[nH]1	·	·	·	·	1.3	·	·
c1ccc2c(c1)oc1c(NCCN3CCOCC3)ncnc12	-0.8	-1	-7	-1.1	1.1	·	·
CC(CC(=O)NCc1cccnc1)c1ccccc1 (configuration not stated)	·	·	·	·	1.2	·	·
CCOC(=O)c1c(-c2ccccc2)nnn1-c1nc(OCC)nc(N2CCCCC2)n1	6.6*	35	10	-1.9	1.1	-29*	?
COc1cc(NC(=O)c2ccccc2)c(OC)cc1NC(=O)CN1CCN(c2ccccn2)CC1	5.9*	14	5	-0.075	1.1	-8.2	-36
Cn1c(C(=O)NCCN2CCc3ccccc3C2)cc2c(=O)n(C)c3ccccc3c21	2.9*	6	16	-2	1.1	?	-49
CC(C)(C)NC(=O)NC(=O)COC(=O)c1ccco1	0.052	-7	-13	1.6	1.1	·	·
Cc1nn2c(-c3cccc(NC(=O)c4ccco4)c3)nnc2c2ccccc12	5.8*	1	10	-1	1	-16	?
CCc1ccc(-c2nc(CSCC(=O)N3CCN(c4ncccn4)CC3)c(C)o2)cc1	8.2*	-48	-51	-0.46	·	-15	?
COc1cccc(-c2nnc(NC(=O)C3CCCCC3)o2)c1	-0.4	4	19	-0.087	1.2	·	·
CCCCNC(=O)c1ccc2nc(-c3ccco3)c(-c3ccco3)nc2c1	10*	-16	19	-0.57	1	9.4	?
SMILES	M1 agonist	RORA act	SF1 activator	M1 antag	MT1-MMP txn act	M1 ag confirm	M4 agonist ctr
O=C(NCC(c1cccnc1)N1CCN(c2ccc(F)cc2)CC1)c1ccc(F)cc1 (configuration not stated)	1.1	-16	5	-0.17	1	·	·
CCOC(=O)C1CCN(C(=O)COc2ccc(Cl)cc2Cl)CC1	-0.075	-19	3	-0.14	1	·	·
CCCCSc1nnc([C@@H](NC(=O)OC(C)(C)C)C(C)C)o1	-1.2	4	-4	-0.22	1.2	·	·
COc1ccc(NC(=O)C2Cc3ccccc3CN2C(=O)c2ccccc2)cn1 (configuration not stated)	16*	9	35	-0.62	1.2	?	?
CCN(CC)CCNCc1ccc(-c2ccc(Cl)cc2)o1	·	4	-6	·	1.1	·	·
N#CC(C(=O)NC1CC1)c1nc2ccccc2nc1N1CCCC1 (configuration not stated)	-0.11	-25	9	1.3	1	·	·
COc1ccccc1NC(=O)CN1CCC(n2c(C)nc3cc(F)ccc32)CC1	-2.6*	13	14	-0.09	1.2	?	-58
O=c1cc(CSc2nnnn2-c2ccccc2)nc2scc(-c3ccccc3)n12	0.22	7	-6	0.46	1.2	·	·
CCCn1c(SCC(=O)OCc2ccccc2)nc2c1c(=O)n(C)c(=O)n2C	0.1	-2	2	0.11	1.1	·	·
Cc1ccc(Cn2c(CN(C)Cc3ccccc3)nc3c2c(=O)n(C)c(=O)n3C)cc1	-0.26	-3	0	-0.18	1.2	·	·
O=C(O)CC(NC(=O)COc1ccc(Cl)cc1Cl)C(=O)O (configuration not stated)	0.001	3	-3	-0.046	0.9	·	·
Cc1c(C(=O)O)oc2ccc(S(=O)(=O)N3CC(C)CC(C)C3)cc12 (configuration not stated)	11*	-30	8	-11*	1.2	-10	?
N=c1c(C(=O)NCc2ccco2)cc2c(=O)n3ccccc3nc2n1CCc1ccccc1	9.6*	-18	-8	0.5	1.1	39	3.6
CCOC(=O)C1CCN(c2nc(-c3ccccc3)nc3c2oc2ccccc23)CC1	5.8*	-16	-14	0.01	1.2	-15	-29
O=S(=O)(NCCOCC(F)(F)C(F)F)c1ccc2oc3ccccc3c2c1	15*	12	-16	-1.1	1.2	-22*	-31
CC1CN(S(=O)(=O)c2ccc(NC(=O)c3ccco3)cc2)CC(C)O1 (configuration not stated)	12*	-21	-16	-0.0071	0.9	-12	-32
O=C(Cn1ccc2ccccc2c1=O)NCCC(=O)N1CCN(C2CCCCC2)CC1	17*	-15	4	-0.86	1.2	-1.5	-25
CC(=O)c1sc(N2C(=O)c3oc4ccccc4c(=O)c3C2c2ccc(C)o2)nc1C (configuration not stated)	-0.34	0	22	-0.056	1.7	·	·
OCC12COC(c3ccccc3)N1C(c1ccccc1)OC2 (configuration not stated)	8.3*	-10	-2	0.8	1	-16	?
CCC(C)c1ccc(O)c(N)c1 (configuration not stated)	-0.44	1	-14	-0.061	1.1	·	·
N#CC(C(=O)OC1CCCCC1)c1nc2ccccc2nc1N1CCOCC1 (configuration not stated)	72*	-19	-13	4.8*	1	-13	-26
N#CC(C(=O)NC1CCCCC1)c1nc2ccccc2nc1N1CCN(c2ccc(F)cc2)CC1 (configuration not stated)	14*	-6	-2	-0.91	1.2	241*	?
